{"source": "ChEMBL document CHEMBL1150418", "about": "“Discovery of potent furan piperazine sodium channel blockers for treatment of neuropathic pain” (Bioorg Med Chem, 2008)", "key": {"[1]": {"target": "T1, Sodium channel protein type 10 subunit alpha (Homo sapiens, UniProt Q9Y5Y9)", "test": "Inhibition of human recombinant Nav1.8 channel expressed in HEK293 cells at 0.03 uM by whole cell voltage clamp technique", "format": "cell-based", "outline": "(§1)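 HEK293 cells stably expressing recombinant human sodium channels, grown in high-glucose DMEM, 10% FBS, 2 mM sodium pyruvate, G418. Whole-cell voltage clamp; pipettes 0.8–2.5 MΩ; internal (mM) 135 CsF, 10 CsCl, 5 EGTA, 5 NaCl, 10 HEPES, pH 7.3 with CsOH. Holding pre-pulse set at midpoint of steady-state inactivation for each subtype.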"}, "[2]": {"target": "T1, Sodium channel protein type 10 subunit alpha", "test": "Inhibition of human recombinant Nav1.8 channel expressed in HEK293 cells at 0.3 uM by whole cell voltage clamp technique", "format": "cell-based", "outline": "as §1"}, "[3]": {"target": "Sodium channel protein type 10 subunit alpha (Rattus norvegicus) (UniProt Q62968)", "sequence (Q62968 whole entry, looked up)": "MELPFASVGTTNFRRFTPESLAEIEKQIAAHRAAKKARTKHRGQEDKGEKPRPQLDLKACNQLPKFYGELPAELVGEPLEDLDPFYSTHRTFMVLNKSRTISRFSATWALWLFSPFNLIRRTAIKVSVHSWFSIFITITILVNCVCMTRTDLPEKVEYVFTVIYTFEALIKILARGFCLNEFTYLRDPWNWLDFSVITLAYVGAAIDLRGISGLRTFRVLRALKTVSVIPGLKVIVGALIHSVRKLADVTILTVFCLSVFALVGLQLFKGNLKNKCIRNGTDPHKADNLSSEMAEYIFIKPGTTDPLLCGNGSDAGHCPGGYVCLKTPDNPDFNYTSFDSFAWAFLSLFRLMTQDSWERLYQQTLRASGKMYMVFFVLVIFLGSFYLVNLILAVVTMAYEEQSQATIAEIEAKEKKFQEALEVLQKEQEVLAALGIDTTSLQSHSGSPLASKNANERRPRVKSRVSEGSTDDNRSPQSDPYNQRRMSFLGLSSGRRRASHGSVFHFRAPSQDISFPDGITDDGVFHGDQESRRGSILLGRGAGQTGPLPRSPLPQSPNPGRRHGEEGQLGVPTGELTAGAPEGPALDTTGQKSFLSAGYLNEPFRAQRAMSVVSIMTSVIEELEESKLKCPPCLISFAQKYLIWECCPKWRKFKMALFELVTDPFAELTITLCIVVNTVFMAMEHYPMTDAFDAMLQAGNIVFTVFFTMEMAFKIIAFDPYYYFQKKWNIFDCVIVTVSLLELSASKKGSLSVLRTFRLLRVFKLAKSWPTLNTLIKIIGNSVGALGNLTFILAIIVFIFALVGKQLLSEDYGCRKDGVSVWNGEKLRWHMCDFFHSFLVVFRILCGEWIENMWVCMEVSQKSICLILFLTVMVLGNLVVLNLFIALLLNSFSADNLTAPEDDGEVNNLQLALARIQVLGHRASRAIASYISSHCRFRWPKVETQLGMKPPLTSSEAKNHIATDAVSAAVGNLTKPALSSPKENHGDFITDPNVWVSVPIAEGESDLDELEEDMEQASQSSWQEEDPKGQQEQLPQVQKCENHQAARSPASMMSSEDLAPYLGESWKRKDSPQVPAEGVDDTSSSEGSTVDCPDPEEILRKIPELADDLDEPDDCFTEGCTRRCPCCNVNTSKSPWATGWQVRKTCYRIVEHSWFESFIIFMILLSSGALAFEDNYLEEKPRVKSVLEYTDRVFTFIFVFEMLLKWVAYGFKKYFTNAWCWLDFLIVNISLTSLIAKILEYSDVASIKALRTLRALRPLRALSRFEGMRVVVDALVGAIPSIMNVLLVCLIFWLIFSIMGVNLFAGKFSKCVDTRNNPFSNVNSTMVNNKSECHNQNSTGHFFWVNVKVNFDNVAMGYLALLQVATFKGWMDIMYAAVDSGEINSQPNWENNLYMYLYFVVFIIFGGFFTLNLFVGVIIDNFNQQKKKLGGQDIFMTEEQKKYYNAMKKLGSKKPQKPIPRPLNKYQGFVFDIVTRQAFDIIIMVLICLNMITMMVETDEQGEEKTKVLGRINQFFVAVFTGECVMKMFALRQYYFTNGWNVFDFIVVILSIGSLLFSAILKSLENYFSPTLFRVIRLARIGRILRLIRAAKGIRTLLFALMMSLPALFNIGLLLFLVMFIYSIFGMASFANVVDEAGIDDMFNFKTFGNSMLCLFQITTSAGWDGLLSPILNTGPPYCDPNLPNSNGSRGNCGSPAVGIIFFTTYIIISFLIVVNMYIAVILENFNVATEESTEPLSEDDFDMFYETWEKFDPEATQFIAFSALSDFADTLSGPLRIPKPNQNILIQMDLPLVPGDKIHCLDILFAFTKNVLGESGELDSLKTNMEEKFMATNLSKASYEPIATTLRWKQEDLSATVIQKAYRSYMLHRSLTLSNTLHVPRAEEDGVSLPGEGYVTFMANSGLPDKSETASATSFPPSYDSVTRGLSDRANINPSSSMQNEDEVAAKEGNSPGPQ", "test": "Blockade of Nav1.8 channel in rat dorsal root ganglion neurons assessed as inhibition of TTX-R current at 1 uM by whole cell patch clamp technique", "format": "tissue-based", "outline": "(§2)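 Whole-cell voltage clamp of TTX-resistant currents in dissociated rat DRG neurons. Pipette (mM): CsF 135, NaCl 5, CsCl 10, EGTA 5, HEPES 10, pH 7.2. Bath (mM): NaCl 22, choline Cl 110, CaCl2 1.8, MgCl2 0.8, HEPES 10, glucose 5, pH 7.4. Inactivated-state protocol with pre-pulse at V1/2 (−40 mV). Mean ± SEM of two to six determinations.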"}, "[4]": {"target": "T1, Sodium channel protein type 10 subunit alpha", "test": "Inhibition of human recombinant Nav1.8 channel expressed in HEK293 cells by whole cell voltage clamp technique", "format": "cell-based", "outline": "as §1"}, "[5]": {"target": "T1, Sodium channel protein type 10 subunit alpha", "test": "Inhibition of human recombinant Nav1.8 channel expressed in HEK293 cells at 0.1 uM by whole cell voltage clamp technique", "format": "cell-based", "outline": "as §1"}, "[6]": {"target": "Sodium channel protein type 5 subunit alpha (Homo sapiens, UniProt Q14524)", "test": "Inhibition of human recombinant Nav1.5 channel expressed in HEK293 cells by whole cell voltage clamp technique", "format": "cell-based", "outline": "(§3)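 HEK293 cells stably expressing recombinant human sodium channels, grown in high-glucose DMEM, 10% FBS, 2 mM sodium pyruvate, G418. Holding pre-pulse set at midpoint of steady-state inactivation for each subtype.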"}, "[7]": {"system": "Rattus norvegicus", "test": "Analgesic activity in po dosed Sprague-Dawley rat by rotarod test", "format": "functional", "outline": "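Accelerating rotorod: after 30-min acclimation, rats placed on 9-cm rod ramping 0–20 rpm over 60 s; latency to fall recorded, maximum 60 s; three training sessions per rat. Groups of at least six rats; mean ± SEM.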"}, "[8]": {"target": "Sodium channel protein type 10 subunit alpha (Rattus norvegicus, UniProt Q62968)", "sequence (Q62968 whole entry)": "as the sequence (Q62968 whole entry, looked up) above", "test": "Blockade of Nav1.8 channel in rat dorsal root ganglion neurons assessed as inhibition of TTX-R current by whole cell patch clamp technique", "format": "tissue-based", "outline": "as §2"}, "[9]": {"target": "Sodium channel protein type 10 subunit alpha (Rattus norvegicus) (UniProt Q62968)", "test": "Blockade of Nav1.8 channel in rat dorsal root ganglion neurons assessed as inhibition of TTX-R current at 0.3 uM by whole cell patch clamp technique", "format": "tissue-based", "outline": "as §2"}, "[10]": {"system": "Rattus norvegicus", "test": "Effect on locomotor activity in po dosed Sprague-Dawley rat", "format": "functional", "outline": "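Open-field locomotor activity recorded with photobeam activity monitors during the light cycle; groups of at least six rats, mean ± SEM.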"}, "[11]": {"test": "Plasma clearance in Sprague-Dawley rat at 10 mg/kg", "format": "ADME, organism-based", "design": "dose 10 mg/kg", "outline": "(§4)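 Rat pharmacokinetics after administration at 10 mg/kg in 10% DMSO/PEG400.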"}, "[12]": {"system": "Rattus norvegicus", "test": "Analgesic activity in po dosed Sprague-Dawley rat by edge test", "format": "functional", "outline": "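Balance test: rats placed on 0.5-cm-thick edges of a 40 × 40 × 36 cm plexiglass box, must pull up onto the edge and avoid falling; cut-off 2 min. Groups of at least six rats.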"}, "[13]": {"test": "Ratio of drug level in brain to plasma in Sprague-Dawley rat", "format": "ADME", "conditions": "Sprague-Dawley, brain and plasma"}, "[14]": {"system": "Rattus norvegicus", "test": "Analgesic activity in po dosed Sprague-Dawley rat assessed as attenuation of mechanical allodynia in chung model of neuropathic pain", "format": "functional"}, "[15]": {"target": "Sodium channel protein type 10 subunit alpha (Mus musculus, UniProt Q6QIY3)", "sequence (Q6QIY3 whole entry)": "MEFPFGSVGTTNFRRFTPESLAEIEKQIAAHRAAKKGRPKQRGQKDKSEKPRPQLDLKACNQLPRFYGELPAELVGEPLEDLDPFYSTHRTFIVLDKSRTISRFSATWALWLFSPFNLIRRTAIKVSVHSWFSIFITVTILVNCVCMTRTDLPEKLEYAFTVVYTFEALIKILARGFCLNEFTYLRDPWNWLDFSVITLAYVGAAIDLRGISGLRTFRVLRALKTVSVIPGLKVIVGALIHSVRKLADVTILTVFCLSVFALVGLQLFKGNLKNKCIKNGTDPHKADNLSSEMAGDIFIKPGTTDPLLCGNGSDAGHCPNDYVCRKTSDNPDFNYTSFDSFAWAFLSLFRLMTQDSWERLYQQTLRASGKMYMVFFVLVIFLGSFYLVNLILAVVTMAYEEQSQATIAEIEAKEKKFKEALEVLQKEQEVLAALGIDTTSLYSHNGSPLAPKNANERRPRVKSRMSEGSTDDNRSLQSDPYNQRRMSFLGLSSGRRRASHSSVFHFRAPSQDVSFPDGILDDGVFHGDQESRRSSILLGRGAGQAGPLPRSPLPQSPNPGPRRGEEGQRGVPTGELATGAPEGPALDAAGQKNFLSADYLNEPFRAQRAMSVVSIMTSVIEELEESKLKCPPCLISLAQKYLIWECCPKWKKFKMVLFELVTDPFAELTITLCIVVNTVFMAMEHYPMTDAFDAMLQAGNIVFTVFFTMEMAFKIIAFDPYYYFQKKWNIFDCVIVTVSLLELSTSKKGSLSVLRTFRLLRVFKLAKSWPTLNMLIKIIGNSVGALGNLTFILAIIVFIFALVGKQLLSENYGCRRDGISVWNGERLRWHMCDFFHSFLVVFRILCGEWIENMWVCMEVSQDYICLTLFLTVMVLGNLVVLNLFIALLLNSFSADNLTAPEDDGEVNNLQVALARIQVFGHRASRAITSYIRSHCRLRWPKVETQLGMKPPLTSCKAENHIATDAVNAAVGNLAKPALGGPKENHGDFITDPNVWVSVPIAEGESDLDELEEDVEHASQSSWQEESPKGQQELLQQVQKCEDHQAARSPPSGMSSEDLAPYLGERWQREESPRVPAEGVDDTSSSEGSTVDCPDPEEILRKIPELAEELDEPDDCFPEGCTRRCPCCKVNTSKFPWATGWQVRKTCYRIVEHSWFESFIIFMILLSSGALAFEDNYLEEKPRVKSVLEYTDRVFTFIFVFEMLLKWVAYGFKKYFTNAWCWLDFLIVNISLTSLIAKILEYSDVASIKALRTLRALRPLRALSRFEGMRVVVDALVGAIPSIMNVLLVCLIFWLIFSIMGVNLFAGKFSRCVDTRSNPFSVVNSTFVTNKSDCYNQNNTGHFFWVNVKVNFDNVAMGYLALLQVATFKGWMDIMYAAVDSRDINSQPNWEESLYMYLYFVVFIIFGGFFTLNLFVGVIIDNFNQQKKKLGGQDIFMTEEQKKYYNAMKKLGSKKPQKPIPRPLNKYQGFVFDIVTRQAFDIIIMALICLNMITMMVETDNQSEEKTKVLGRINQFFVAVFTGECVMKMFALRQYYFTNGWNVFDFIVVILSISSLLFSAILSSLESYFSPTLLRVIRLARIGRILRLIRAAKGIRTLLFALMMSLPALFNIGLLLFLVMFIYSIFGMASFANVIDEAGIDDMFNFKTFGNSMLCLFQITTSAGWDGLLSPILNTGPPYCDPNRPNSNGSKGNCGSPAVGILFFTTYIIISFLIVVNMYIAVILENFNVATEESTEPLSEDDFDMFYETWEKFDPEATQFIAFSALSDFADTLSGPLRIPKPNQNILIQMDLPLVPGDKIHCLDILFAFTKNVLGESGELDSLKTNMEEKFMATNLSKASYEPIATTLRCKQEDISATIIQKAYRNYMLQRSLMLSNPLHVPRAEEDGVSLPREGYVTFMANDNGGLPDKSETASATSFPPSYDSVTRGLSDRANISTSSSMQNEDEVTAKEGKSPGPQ", "test": "Inhibition of mouse recombinant Nav1.8 channel expressed in HEK293 cells by isotopic efflux assay", "format": "cell-based"}, "[16]": {"test": "Volume of distribution at steady state in Sprague-Dawley rat at 10 mg/kg", "format": "ADME, organism-based", "design": "dose 10 mg/kg", "conditions": "in vivo, read-out: Vdss", "outline": "as §4"}, "[17]": {"test": "Oral bioavailability in Sprague-Dawley rat at 10 mg/kg", "format": "ADME, organism-based", "conditions": "in vivo", "outline": "as §4"}, "[18]": {"test": "Cmax in Sprague-Dawley rat at 10 mg/kg, po", "format": "ADME, organism-based", "design": "dose 10 mg/kg, route oral", "conditions": "in vivo", "outline": "as §4"}, "[19]": {"target": "Sodium channel protein type 2 subunit alpha (Homo sapiens, UniProt Q99250)", "test": "Inhibition of human recombinant Nav1.2 channel expressed in HEK293 cells by whole cell voltage clamp technique", "format": "cell-based", "outline": "as §3"}, "[20]": {"target": "Sodium channel protein type 10 subunit alpha (Rattus norvegicus) (UniProt Q62968)", "test": "Blockade of Nav1.8 channel in rat dorsal root ganglion neurons assessed as inhibition of TTX-R current at 3 uM by whole cell patch clamp technique", "format": "tissue-based", "outline": "as §2"}, "[21]": {"target": "Sodium channel protein type 10 subunit alpha (Rattus norvegicus) (UniProt Q62968)", "test": "Blockade of Nav1.8 channel in rat dorsal root ganglion neurons assessed as inhibition of TTX-R current at 0.1 uM by whole cell patch clamp technique", "format": "tissue-based", "outline": "as §2"}, "[22]": {"target": "5-hydroxytryptamine receptor 1B (Homo sapiens) (UniProt P28222)", "sequence (P28222 whole entry)": "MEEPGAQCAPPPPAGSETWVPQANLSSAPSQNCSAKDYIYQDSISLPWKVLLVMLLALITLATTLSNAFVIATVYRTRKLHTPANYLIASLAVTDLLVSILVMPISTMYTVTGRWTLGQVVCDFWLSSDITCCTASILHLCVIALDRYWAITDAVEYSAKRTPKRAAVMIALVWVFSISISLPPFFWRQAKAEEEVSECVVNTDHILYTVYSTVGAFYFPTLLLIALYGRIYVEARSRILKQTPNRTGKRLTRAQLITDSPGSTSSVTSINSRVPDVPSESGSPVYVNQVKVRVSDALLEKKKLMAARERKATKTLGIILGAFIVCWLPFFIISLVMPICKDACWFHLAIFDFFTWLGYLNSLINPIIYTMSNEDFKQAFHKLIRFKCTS", "test": "Binding affinity to 5HT1B receptor at 10 uM"}, "[23]": {"target": "T2, 5-hydroxytryptamine receptor 1A (Homo sapiens) (UniProt P08908)", "T2 sequence (whole entry)": "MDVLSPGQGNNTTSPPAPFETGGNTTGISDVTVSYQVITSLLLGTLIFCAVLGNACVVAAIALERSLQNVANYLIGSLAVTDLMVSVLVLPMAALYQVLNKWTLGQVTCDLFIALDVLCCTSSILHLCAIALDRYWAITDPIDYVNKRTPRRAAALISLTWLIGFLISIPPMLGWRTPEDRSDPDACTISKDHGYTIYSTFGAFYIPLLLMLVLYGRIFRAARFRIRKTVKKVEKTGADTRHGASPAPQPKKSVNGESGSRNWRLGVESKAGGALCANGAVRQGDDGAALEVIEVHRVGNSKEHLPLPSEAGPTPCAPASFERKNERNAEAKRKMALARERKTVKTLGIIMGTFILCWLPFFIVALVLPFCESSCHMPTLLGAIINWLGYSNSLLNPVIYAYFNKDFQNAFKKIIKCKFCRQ", "test": "Binding affinity to 5HT1A receptor at 10 uM"}}, "data": [{"smiles": "O=C(c1ccc(-c2ccc(Oc3ccccc3)cc2)o1)N1CCN(C2CCCCC2)CC1", "values": [{"measurement": "inhibition", "setting": "[1]", "result": 68, "unit": "%"}, {"measurement": "inhibition", "setting": "[2]", "result": 93, "unit": "%"}, {"measurement": "inhibition", "setting": "[3]", "result": 67, "unit": "%"}]}, {"smiles": "C[C@@H](NC(=O)c1ccc(-c2ccc(Cl)cc2)o1)C(=O)N1CCN(CCCOc2ccc(C(=O)C3CC3)cc2)CC1", "values": [{"measurement": "IC50", "setting": "[4]", "result": 1000, "unit": "nM"}]}, {"smiles": "O=C(c1ccc(-c2ccc(OC(F)(F)F)cc2)o1)N1CCN(C2CCCCC2)CC1", "values": [{"measurement": "inhibition", "setting": "[5]", "result": 42, "unit": "%"}, {"measurement": "inhibition", "setting": "[2]", "result": 89, "unit": "%"}]}, {"smiles": "O=C(c1ccc(-c2ccc(Cl)cc2)o1)N1CCN(C2CCCCC2)CC1", "values": [{"measurement": "IC50", "setting": "[6]", "result": 2300, "unit": "nM"}, {"measurement": "ED50", "setting": "[7]", "result": "> 300", "unit": "µmol/kg"}, {"measurement": "IC50", "setting": "[8]", "result": 390, "unit": "nM"}, {"measurement": "IC50", "setting": "[4]", "result": 300, "unit": "nM"}, {"measurement": "inhibition", "setting": "[9]", "result": 50, "unit": "%"}, {"measurement": "ED50", "setting": "[10]", "result": "> 300", "unit": "µmol/kg"}, {"measurement": "clearance", "setting": "[11]", "result": 45, "unit": "mL/min/kg"}, {"measurement": "ED50", "setting": "[12]", "result": "> 300", "unit": "µmol/kg"}, {"measurement": "Kp", "setting": "[13]", "result": 9}, {"measurement": "ED50", "setting": "[14]", "result": 37, "unit": "µmol/kg"}, {"measurement": "IC50", "setting": "[15]", "result": 1000, "unit": "nM"}, {"measurement": "Vd", "setting": "[16]", "result": 7.8, "unit": "L/kg"}, {"measurement": "bioavailability", "setting": "[17]", "result": 48, "unit": "%"}, {"measurement": "Cmax", "setting": "[18]", "result": 470, "unit": "ng/mL"}, {"measurement": "inhibition", "setting": "[2]", "result": 58, "unit": "%"}, {"measurement": "IC50", "setting": "[19]", "result": 350, "unit": "nM"}]}, {"smiles": "CN1CCC(NC(=O)c2ccc(-c3ccc(Cl)cc3)o2)CC1", "values": [{"measurement": "inhibition", "setting": "[9]", "result": 51, "unit": "%"}, {"measurement": "IC50", "setting": "[15]", "result": 1900, "unit": "nM"}]}, {"smiles": "CN1CCN(C(=O)c2ccc(-c3ccc(C(C)(C)C)cc3)o2)CC1", "values": [{"measurement": "inhibition", "setting": "[2]", "result": 32, "unit": "%"}, {"measurement": "inhibition", "setting": "[3]", "result": 55, "unit": "%"}]}, {"smiles": "O=C(c1ccc(-c2ccc(Cl)cc2)o1)N1CCOCC1", "values": [{"measurement": "IC50", "setting": "[15]", "result": 32000, "unit": "nM"}]}, {"smiles": "O=C(NCCCN1CCCCC1)c1ccc(-c2ccc(Cl)cc2)o1", "values": [{"measurement": "inhibition", "setting": "[9]", "result": 52, "unit": "%"}, {"measurement": "IC50", "setting": "[15]", "result": 1600, "unit": "nM"}]}, {"smiles": "CN1CCN(C(=O)c2ccc(-c3ccc(Cl)cc3)o2)CC1", "values": [{"measurement": "inhibition", "setting": "[20]", "result": 31, "unit": "%"}, {"measurement": "IC50", "setting": "[15]", "result": 9900, "unit": "nM"}]}, {"smiles": "CN1CCN(C(=O)c2ccc(-c3ccc(Oc4ccccc4)cc3)o2)CC1", "values": [{"measurement": "inhibition", "setting": "[5]", "result": 35, "unit": "%"}, {"measurement": "inhibition", "setting": "[21]", "result": 55, "unit": "%"}, {"measurement": "inhibition", "setting": "[2]", "result": 87, "unit": "%"}, {"measurement": "inhibition", "setting": "[3]", "result": 90, "unit": "%"}]}, {"smiles": "O=C(c1ccc(-c2ccc(Cl)cc2)o1)N1CCNCC1", "values": [{"measurement": "IC50", "setting": "[6]", "result": 4600, "unit": "nM"}, {"measurement": "ED50", "setting": "[7]", "result": "> 300", "unit": "µmol/kg"}, {"measurement": "IC50", "setting": "[8]", "result": 430, "unit": "nM"}, {"measurement": "IC50", "setting": "[4]", "result": 280, "unit": "nM"}, {"measurement": "inhibition", "setting": "[9]", "result": 41, "unit": "%"}, {"measurement": "ED50", "setting": "[10]", "result": "> 300", "unit": "µmol/kg"}, {"measurement": "Activity", "setting": "[22]", "result": 86, "unit": "%"}, {"measurement": "Activity", "setting": "[23]", "result": 60, "unit": "%"}, {"measurement": "clearance", "setting": "[11]", "result": 350, "unit": "mL/min/kg"}, {"measurement": "ED50", "setting": "[12]", "result": "> 300", "unit": "µmol/kg"}, {"measurement": "Kp", "setting": "[13]", "result": 9}, {"measurement": "ED50", "setting": "[14]", "result": 24, "unit": "µmol/kg"}, {"measurement": "IC50", "setting": "[15]", "result": 2900, "unit": "nM"}, {"measurement": "Vd", "setting": "[16]", "result": 24, "unit": "L/kg"}, {"measurement": "bioavailability", "setting": "[17]", "result": 42, "unit": "%"}, {"measurement": "Cmax", "setting": "[18]", "result": 130, "unit": "ng/mL"}, {"measurement": "inhibition", "setting": "[2]", "result": 55, "unit": "%"}, {"measurement": "IC50", "setting": "[19]", "result": 1100, "unit": "nM"}]}]}
